Ends that are not written are not given here.
Molecular target: recombinant human VEGFR-2 (Homo sapiens, UniProt P35968)
Assay: SPR binding affinity to immobilized VEGFR-2
Method in brief: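 Recombinant human receptor protein amine-coupled to a CM5 chip. Test peptides diluted in HBS-EP buffer and flowed over the surface at 0.0156, 0.03125, 0.0625, 0.125 and 0.25 μM, with resonance unit changes recorded. Response curves were fitted to a 1:1 Langmuir binding model to give the equilibrium dissociation constant KD.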

Chain of recombinant human VEGFR-2 (P35968 20-1356): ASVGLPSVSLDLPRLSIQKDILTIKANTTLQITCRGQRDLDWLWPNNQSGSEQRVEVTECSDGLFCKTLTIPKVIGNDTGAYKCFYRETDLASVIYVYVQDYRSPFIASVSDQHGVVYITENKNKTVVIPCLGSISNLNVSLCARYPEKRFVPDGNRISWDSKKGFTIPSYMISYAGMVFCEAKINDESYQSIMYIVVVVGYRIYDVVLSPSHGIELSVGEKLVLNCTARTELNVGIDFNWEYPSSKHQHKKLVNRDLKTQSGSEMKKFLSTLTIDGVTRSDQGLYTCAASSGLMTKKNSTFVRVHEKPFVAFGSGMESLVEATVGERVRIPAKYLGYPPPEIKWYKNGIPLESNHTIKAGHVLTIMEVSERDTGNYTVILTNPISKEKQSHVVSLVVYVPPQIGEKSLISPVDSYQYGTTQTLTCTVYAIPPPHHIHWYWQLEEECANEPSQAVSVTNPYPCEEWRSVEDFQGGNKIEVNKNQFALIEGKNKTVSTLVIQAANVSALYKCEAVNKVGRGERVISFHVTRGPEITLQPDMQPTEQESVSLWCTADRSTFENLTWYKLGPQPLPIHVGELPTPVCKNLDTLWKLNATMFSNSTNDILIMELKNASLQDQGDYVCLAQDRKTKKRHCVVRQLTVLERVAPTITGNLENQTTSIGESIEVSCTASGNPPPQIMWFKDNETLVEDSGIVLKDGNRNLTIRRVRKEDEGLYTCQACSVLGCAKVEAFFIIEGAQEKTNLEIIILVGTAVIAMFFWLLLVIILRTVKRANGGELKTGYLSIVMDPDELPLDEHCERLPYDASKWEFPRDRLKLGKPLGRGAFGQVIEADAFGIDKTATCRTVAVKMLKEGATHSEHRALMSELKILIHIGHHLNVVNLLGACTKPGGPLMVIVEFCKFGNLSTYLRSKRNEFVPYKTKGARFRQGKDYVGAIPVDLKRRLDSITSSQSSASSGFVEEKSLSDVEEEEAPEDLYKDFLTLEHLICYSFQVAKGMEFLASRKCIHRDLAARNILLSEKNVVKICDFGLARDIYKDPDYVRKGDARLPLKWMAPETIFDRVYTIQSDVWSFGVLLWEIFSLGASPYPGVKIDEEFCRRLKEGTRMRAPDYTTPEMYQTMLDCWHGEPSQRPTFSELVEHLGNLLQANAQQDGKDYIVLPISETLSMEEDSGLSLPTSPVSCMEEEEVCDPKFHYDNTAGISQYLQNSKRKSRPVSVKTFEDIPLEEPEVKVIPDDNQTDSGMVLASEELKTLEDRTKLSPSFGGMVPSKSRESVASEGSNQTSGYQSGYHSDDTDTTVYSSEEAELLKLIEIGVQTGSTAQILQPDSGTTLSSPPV

Compound	Kd
ATWLPPRC [AT7]	283 nM
CC(C)C[C@H](NC(=O)[C@H](Cc1c[nH]c2ccccc12)NC(=O)[C@@H](NC(=O)[C@H](C)NC(=O)[C@H](CS)NC(=O)[C@H](CCCNC(=N)N)NC(=O)[C@H](CCCNC(=N)N)NC(=O)[C@H](CCCNC(=N)N)NC(=O)[C@H](CCC(N)=O)NC(=O)[C@H](CCCNC(=N)N)NC(=O)[C@H](CCCNC(=N)N)NC(=O)[C@H](CCCCN)NC(=O)[C@H](CCCCN)NC(=O)[C@@H](N)CCCNC(=N)N)[C@@H](C)O)C(=O)N1CCC[C@H]1C(=O)N1CCC[C@H]1C(=O)N[C@@H](CCCNC(=N)N)C(=O)O [TAT-AT7]	22.8 nM
